Experimental data: ChEMBL document CHEMBL3244000, “Aromatic hydroxylation of beta-adrenergic antagonists. Formation of 4'- and 5'-hydroxy-1-(isopropylamino)-3-[2'-allyloxy)phenoxy]-2-propanol from oxprenolol” (J Med Chem, 1979)

Columns and labels:
[1] = Drug level in Sprague-Dawley rat urine treated with oxprenolol hydrochloride at 20 mg/kg, ip measured after 24 hrs by GC-CIMS analysis; format: ADME, organism-based; parameters: dose 20 mg/kg, route intraperitoneal; conditions: in vivo
In short: (§1)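 Six male Sprague-Dawley rats (120 g) were given oxprenolol hydrochloride ip at 20 mg/kg (4 mg/mL in sterile isotonic water). Urine was collected over 24 h in metabolic cages and pooled, then incubated overnight at 37 °C with 9200 units β-glucuronidase in pH 5.0 acetate buffer. Extract was methylated with diazomethane and TFA-derivatized. GC-CIMS monitored QM ions; isomer ratio was taken from the total ion current tracings.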

[2] = Drug level in Sprague-Dawley rat urine treated with oxprenolol hydrochloride at 20 mg/kg, ip measured after 24 hrs by GC-CIMS analysis in presence of beta-glucuronidase and CH2N2; format: ADME, organism-based; parameters: dose 20 mg/kg, route intraperitoneal; conditions: in vivo; in short: as §1

Row | SMILES | Drug excretion [1] | Drug excretion [2]
1 | C=CCOc1cc(O)ccc1OCC(O)CNC(C)C (centres undefined) | metabolite_detected | 
2 | C=CCOc1ccc(O)cc1OCC(O)CNC(C)C (centres undefined) | metabolite_detected | 
3 | C=CCOc1cc(OC)ccc1OCC(O)CNC(C)C (centres undefined) |  | metabolite_detected
4 | C=CCOc1ccc(OC)cc1OCC(O)CNC(C)C (centres undefined) |  | metabolite_detected
